Series [1] deals with Mycobacterium tuberculosis. Description: Antimycobacterial activity against Mycobacterium tuberculosis H37Rv ATCC 25618 after 7 days by resazurin dye based assay. It is filed as functional. As to conditions: H37Rv ATCC 25618, 168 h. The method in brief:
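H37Rv grown at 37 °C in 7H9 with 10% ADC, 0.5% glycerol and 0.02% tyloxapol. Compounds serially diluted in water, 0 to 10 µM, in triplicate. Culture adjusted to OD600 0.001 and incubated 7 days at 37 °C. Resazurin (0.05% w/v) added for 4-24 h and fluorescence read at 590 nm. MIC is the lowest concentration giving complete growth inhibition versus untreated. Rifampicin served as control.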
For orientation: The colour change of resazurin is a common sign of viable cells or microbes.

Series [2] is described as follows: Selectivity index, ratio of CC50 for human HepG2 cells in presence of 10% FBS to IC50 for CQ-sensitive GFP-fused Plasmodium falciparum D10. It is filed as toxicity. As to conditions: read-out: Ratio IC50.
Series [3] can be described thus: Selectivity index, ratio of CC50 for human HepG2 cells in presence of 10% FBS to MIC for Mycobacterium tuberculosis H37Rv ATCC 25618. As to conditions: read-out: Selectivity Index. Format: toxicity.
Series [4] in a line: Cytotoxicity against human HepG2 cells after 24 hrs in presence of 1% FBS by resazurin dye based assay. Format: cell-based. The method in brief: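 HepG2 cells seeded at 4000/well in DMEM with 1% FBS and allowed to attach for 24 h at 37 °C, 5% CO2. Compounds added from 300 to 0.14 µM in 3-fold steps and incubated 24 h. 10 µM resazurin added for 2 h, fluorescence read at ex/em 560/590. Percent viability computed relative to untreated and negative controls, duplicate wells.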

Series [5] can be described thus: Cytotoxicity against human HepG2 cells after 24 hrs in presence of 10% FBS by resazurin dye based assay. Format: cell-based. In outline: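 HepG2 cells seeded at 4000/well in DMEM with 10% FBS and allowed to attach for 24 h at 37 °C, 5% CO2. Compounds added from 300 to 0.14 µM in 3-fold steps and incubated 24 h. 10 µM resazurin added for 2 h, fluorescence read at ex/em 560/590. Percent viability computed relative to untreated and negative controls, duplicate wells.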

The nature of series [6]: Selectivity index, ratio of CC50 for human HepG2 cells in presence of 1% FBS to MIC for Mycobacterium tuberculosis H37Rv ATCC 25618. Format: toxicity. As to conditions: read-out: Selectivity Index.
Series [7] relates to Plasmodium falciparum. Description: Growth inhibition of CQ-sensitive GFP-fused Plasmodium falciparum D10 after 90 hrs by ethidium bromide staining based flow cytometry. It is filed as functional, organism-based. Particulars: D10, 90 h. The method in brief: (§1)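 Parasites cultured in human O+ erythrocytes in RPMI-HEPES pH 7.4 with hypoxanthine, NaHCO3, gentamicin and 0.5% Albumax II under 1% O2/4% CO2 at 37 °C. Synchronised to rings with heparin plus sorbitol. Set up at 1% parasitaemia and 1% haematocrit with 10x compound added. Cultured 90 h to next-cycle trophozoites. Stained with 10 µg/mL ethidium bromide for 1 h, washed, parasitaemia counted by flow cytometry with GFP gating.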

The nature of series [8]: Selectivity index, ratio of CC50 for human HepG2 cells in presence of 1% FBS to IC50 for CQ-sensitive GFP-fused Plasmodium falciparum D10. Format: toxicity. As to conditions: read-out: Ratio IC50.
Series [9] in a line: Selectivity index, ratio of CC50 for human HepG2 cells in presence of 1% FBS to IC50 for drug-resistant GFP-fused Plasmodium falciparum D10. It is filed as toxicity. Particulars: read-out: Ratio IC50.
Series [10] has as its system Plasmodium falciparum. Briefly: Growth inhibition of […] GFP-fused Plasmodium falciparum D10 after 90 hrs by ethidium bromide staining based flow cytometry. It is filed as functional, organism-based. Particulars: D10, 90 h. In outline: as §1
Series [11] can be described thus: Selectivity index, ratio of CC50 for human HepG2 cells in presence of 10% FBS to IC50 for drug-resistant GFP-fused Plasmodium falciparum D10. Particulars: read-out: Ratio IC50. It is filed as toxicity.

≈ marks a conversion by molar mass, not a printed value.

As usually defined, the MIC is the least concentration at which growth counts as inhibited. Low readings indicate inhibition by little substance, high ones a need for much substance. The compound `CO[C@H]1/C=C/O[C@@]2(C)Oc3c(C)c(O)c4c(O)c(c(/C=N/N5CCN(C)CC5)c(O)c4c3C2=O)NC(=O)/C(C)=C\C=C\[C@H](C)[C@H](O)[C@@H](C)[C@@H](O)[C@@H](C)[C@H](OC(C)=O)[C@@H]1C` [RIFAMPIN] had an MIC in series [1] of 0.3 to 0.61 µM (≈ 0.247 to 0.502 µg/mL).
The term CC50 denotes the concentration giving 50% cytotoxicity. Broadly, the IC50 is the concentration that gives 50% inhibition. Regarding `Cc1ccc(Cl)c2c1[I+]c1ccccc1-2`, the selectivity ratio in [2] was 3.1; in series [3], 2.8; in [6], 0.74; in [8] it was 0.82. The same compound showed an MIC in series [1] of 0.13 µM. The CC50 at 24 h in series [4] stood at 93 nM; in series [5], 349 nM. In the series with Plasmodium falciparum [7], the IC50 amounted to 110 nM.
In [1], `Fc1ccc(Cl)c2c1[I+]c1ccccc1-2` registered an MIC of 0.27 µM. Besides, the selectivity ratio in series [3] was found to be 10; in series [6], 3.4. The CC50 at 24 h was 930 nM in series [4] and 2720 nM in [5]. Also, in the series on Plasmodium falciparum [7], the 50% inhibitory concentration (IC50) is > 1000 nM.
With `COc1ccc(Cl)c2c1[I+]c1ccccc1-2`, the selectivity ratio in series [2] was determined as 1.75; in [3], 0.44; in series [6] it was 0.31; in [8], 1.2. The MIC in series [1] turned out to be 0.51 µM. The CC50 at 24 h is 150 nM in series [4] and 224 nM in series [5]. The compound also had an IC50 with Plasmodium falciparum [7] of 130 nM.
On to `FC(F)(F)c1cccc2c1-c1ccccc1[I+]2`, for which the selectivity ratio in [2] came to 0.72; in series [9], 0.18; in series [3], 0.36; in series [6], 0.09; in series [11], 0.7; in series [8], 0.18. In addition, in [1], 0.26 µM was the least that counted as inhibitory (MIC). For the same compound, the 50% inhibitory concentration (IC50) in the series on Plasmodium falciparum [10] amounted to 140 nM; in the series with Plasmodium falciparum [7], 130 nM. Also, the values for the CC50 at 24 h in series [4] and in series [5] were 23.6 nM and 94.7 nM, respectively.
Consider `FC(F)(F)Oc1cccc2c1-c1ccccc1[I+]2`, for which the selectivity ratio amounted to 1.9 in [2], 0.99 in series [3], 0.21 in series [6] and 0.39 in [8]. This compound yielded an MIC in [1] of 0.25 µM. Besides, the CC50 at 24 h in series [4] came out at 50.3 nM; in series [5] it was 251 nM. The compound also returned an IC50 with Plasmodium falciparum [7] of 130 nM.
As for `Clc1ccc(Cl)c2c1[I+]c1ccccc1-2`, 0.5 µM was the least that counted as inhibitory in series [1] (MIC). In addition, the selectivity ratio worked out at 3.7 in series [3] and 1.8 in [6]. For the same compound, the CC50 at 24 h stood at 894 nM in series [4] and 1850 nM in series [5]. In addition, in the series with Plasmodium falciparum [7], the IC50 was > 1000 nM.
As to `Clc1cccc2c1[I+]c1cccc(Cl)c1-2`, the selectivity ratio in [2] amounted to 1.5; in [3] it was 2.1; in series [6], 0.32; in series [8], 0.23. In [1], 0.26 µM was the least that counted as inhibitory (MIC). Also, the CC50 at 24 h is 84.6 nM in series [4] and 544 nM in series [5]. Moreover, in the series on Plasmodium falciparum [7], the IC50 stood at 360 nM.
Take `Cc1cccc2c1-c1cccc(Cl)c1[I+]2`: the selectivity ratio turned out to be 5.1 in series [2], 1.8 in [3], 0.22 in series [6] and 0.63 in series [8]. For the same compound, in series [1], the lowest concentration to inhibit growth (MIC) was 0.27 µM. Further, the half-maximal cytotoxic concentration (CC50) at 24 h in series [4] was 60.1 nM; in series [5], 486 nM. The same compound yielded an IC50 in the series on Plasmodium falciparum [7] of 110 nM.
For the compound `Fc1cccc2c1-c1cccc(Cl)c1[I+]2`, the selectivity ratio in series [2] came to 2.1; in series [3], 1.4; in series [6], 0.19; in series [8], 0.28. In addition, it took 0.27 µM to inhibit growth in series [1] (MIC). Moreover, the CC50 at 24 h in series [4] worked out at 52.4 nM; in [5], 386 nM. In the series on Plasmodium falciparum [7], this compound gave an IC50 of 190 nM.
With `Fc1cccc2c1-c1c(Cl)cccc1[I+]2`, the values for the selectivity ratio in [2], in series [3] and in series [6] were < 0.83, 0.8 and 0.38, respectively. In series [1], this compound registered an MIC of 1 µM. Also, the CC50 at 24 h was 392 nM in series [4] and 833 nM in series [5]. Also, in the series with Plasmodium falciparum [7], the IC50 is > 1000 nM.
Take `Fc1cccc2c1-c1c(F)cccc1[I+]2`: the selectivity ratio in series [2] came out at 0.19; in [3] it was 0.58; in series [6], 0.32; in series [8], 0.11. Moreover, the MIC in [1] was found to be 0.28 µM. Also, the CC50 at 24 h in series [4] is 88.6 nM; in series [5], 161 nM. Also, the midpoint of inhibition in the series on Plasmodium falciparum [7], the IC50, lay at 840 nM.

Source of the values: ChEMBL document CHEMBL4145448, “Broad activity of diphenyleneiodonium analogues against Mycobacterium tuberculosis, malaria parasites and bacterial pathogens” (Eur J Med Chem, 2018).
